Test results reported in ChEMBL document CHEMBL3877272, “Synthesis and anti-mitotic activity of 6,7-dihydro-4H-isothiazolo[4,5-b]pyridin-5-ones: In vivo and cell-based studies” (Eur J Med Chem, 2017).

How the values were obtained:
[1] = test system: Paracentrotus lividus; test: Antimitotic activity in sea urchin embryo assessed as cleavage arrest exposed 8 to 15 mins after fertilization 45 to 55 mins before first mitotic cycle completion measured at 2.5 to 5.5 hrs post dose; assay type: functional
How it was run: (§1)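 Paracentrotus lividus eggs, fertilized in filtered seawater, cultured as monolayer (up to 2000 embryos/mL) at room temperature. Exposed 8–15 min post-fertilization to 2-fold decreasing concentrations (DMSO stock diluted in EtOH; final DMSO ≤0.05%, EtOH ≤1%). Cleavage alteration scored at 8-cell, arrest at early blastula stage (2.5–5.5 h). Effective threshold concentration reported; duplicate measurements.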

[2] = test system: Paracentrotus lividus; test: Antimitotic activity in sea urchin embryo assessed as cleavage alteration exposed 8 to 15 mins after fertilization 45 to 55 mins before first mitotic cycle completion measured at 2.5 to 5.5 hrs post dose; assay type: functional; how it was run: as §1
[3] = Antiproliferative activity against human NCI60 cells at 10 uM after 48 hrs by SRB assay relative to control; assay type: functional; details: NCI60, 48 h, read-out: GI
[4] = Solubility in seawater assessed as micro-crystal formation at 4 uM by light microscopy; assay type: physicochemical
How it was run: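 Compound from 10 mM DMSO stock diluted 10-fold in 96% EtOH, added to seawater with sea urchin embryos; microcrystal formation checked by light microscopy.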

[5] = test system: Paracentrotus lividus; test: Antimitotic activity in sea urchin free-swimming blastulae assessed as microtubule destabilization by measuring embryo spinning exposed 8 to 10 hrs after fertilization measured after 15 mins to 20 hrs; assay type: functional, Blastula
How it was run: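 Free-swimming P. lividus blastulae just after hatching (8–10 h post-fertilization) from same culture, exposed in seawater to 2-fold decreasing concentrations (DMSO stock diluted in EtOH). Settling to well bottom with rapid spinning around animal-vegetal axis scored by light microscopy over 15 min–20 h. Effective threshold concentration; duplicate measurements.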

[6] = Antiproliferative activity against human Caov3 cells measured after 96 hrs by Celltiter-Glo assay; assay type: functional, cell-based; details: Caov-3, 96 h
How it was run: (§2)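 Cells plated 24 h, then treated 96 h with 0.1% DMSO or concentrations […]; growth by CellTiter-Glo luminescence, normalized to DMSO control; IC50 from dose–response curves by logistic nonlinear regression; mean of three independent experiments.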

[7] = Antiproliferative activity against human NCI60 cells measured after 48 hrs by SRB assay; assay type: functional; details: NCI60, 48 h
[8] = Antiproliferative activity against human MDA-MB-435 cells measured after 96 hrs by Celltiter-Glo assay; assay type: functional, cell-based; details: MDA-MB-435, 96 h; how it was run: as §2
[9] = Antiproliferative activity against human TOV112D cells measured after 96 hrs by Celltiter-Glo assay; assay type: functional, cell-based; how it was run: as §2
[10] = Antiproliferative activity against human MDA-MB-DYT2 cells measured after 96 hrs by Celltiter-Glo assay; assay type: functional, cell-based; how it was run: as §2
[11] = Antiproliferative activity against human MDA-MB-231 cells measured after 96 hrs by Celltiter-Glo assay; assay type: functional, cell-based; details: MDA-MB-231, 96 h; how it was run: as §2
[12] = Antiproliferative activity against human OVCAR8 cells measured after 3 to 4 days by Celltiter-Glo luminescent cell viability assay; assay type: functional; details: OVCAR-8
[13] = Antiproliferative activity against human MDA-MB-468 cells measured after 48 hrs by SRB assay; assay type: functional, cell-based; details: MDA-MB-468, 48 h
[14] = Antiproliferative activity against human MDA-MB-468 cells measured after 96 hrs by Celltiter-Glo assay; assay type: functional, cell-based; details: MDA-MB-468, 96 h; how it was run: as §2
[15] = Antiproliferative activity against human NCI-H1975 cells measured after 96 hrs by Celltiter-Glo assay; assay type: functional, cell-based; details: NCI-H1975, 96 h; how it was run: as §2
[16] = Antiproliferative activity against human MDA-MB-435 cells measured after 48 hrs by SRB assay; assay type: functional, cell-based; details: MDA-MB-435, 48 h
[17] = Antiproliferative activity against human NCI/ADR-RES cells measured after 3 to 4 days by Celltiter-Glo luminescent cell viability assay; assay type: functional

SMILES	EC [1] [µM]	EC [2] [µM]	inhibition of growth at 10 µM [3] [%]	solubility [4]	EC [5] [µM]	IC50 [6] [µM]	GI50 [7] [µM]	IC50 [8] [µM]	IC50 [9] [µM]	IC50 [10] [µM]	IC50 [11] [µM]	GI50 [12] [µM]	IC50 [13] [µM]	IC50 [14] [µM]	IC50 [15] [µM]	IC50 [16] [µM]	GI50 [17] [µM]
COc1cc(C2CC(=O)Nc3c(-c4ccc(Cl)cc4)nsc32)cc2c1OCO2 (stereo unspecified)	>4	2	17.8	Insoluble	>4												
COc1cc(C2CC(=O)Nc3c(-c4ccccc4)nsc32)c(OC)c2c1OCO2 (stereo unspecified)	>4	>4			>4												
COc1cc(C2CC(=O)Nc3c(-c4ccc(Cl)cc4)nsc32)c(OC)c2c1OCO2 (stereo unspecified)	>4	>4	7.66		>4												
COc1cc(C2CC(=O)Nc3c(-c4cccc(F)c4)nsc32)cc2c1OCO2 (stereo unspecified)	>4	4	4.4		>4												
O=C1CC(c2ccsc2)c2snc(-c3ccc(F)cc3)c2N1 (stereo unspecified)	0.2	0.05			4												
COc1cc(C2CC(=O)Nc3c(-c4ccccc4)nsc32)c(OC)c(O)c1O (stereo unspecified)	>4	>4			>4												
COc1ccc(/C=C\c2cc(OC)c(OC)c(OC)c2)cc1OP(=O)([O-])[O-].[Na+].[Na+] [FOSBRETABULIN DISODIUM]	0.01	0.005			0.05	0.0131	0.0017	0.00875	0.0309	0.06	0.173						
COc1ccc(-c2nsc3c2NC(=O)CC3c2cccc(Cl)c2)cc1OC (stereo unspecified)	>4	2	14		>4												
COc1ccc(-c2nsc3c2NC(=O)CC3c2ccc(F)cc2)cc1 (stereo unspecified)	0.05	0.01			0.1	> 2	3.02	1.82	> 2	> 2	> 2	4.01	2.35	1.85	> 2	0.44	2.11
COc1ccc(C2CC(=O)Nc3c(-c4ccc(F)cc4)nsc32)cc1 (stereo unspecified)	>4	2	6.2		>4												
O=C1CC(c2ccsc2)c2snc(-c3cccc(F)c3)c2N1 (stereo unspecified)	0.5	0.05	7.8		2												
COc1ccc(-c2nsc3c2NC(=O)CC3c2cc(OC)c3c(c2OC)OCO3)cc1 (stereo unspecified)	0.2	0.05			1												
O=C1CC(c2ccc3c(c2)OCO3)c2snc(-c3cccc(F)c3)c2N1 (stereo unspecified)	4	1	5.2		>4												
O=C1CC(c2cccc(F)c2)c2snc(-c3cccc(F)c3)c2N1 (stereo unspecified)	>4	1	6.4		>4												
O=C1CC(c2ccsc2)c2snc(-c3ccc(Cl)cc3)c2N1 (stereo unspecified)	0.1	0.01			0.2	1.08	1.51	0.628	1.15	> 2	1.63	3.01	0.291			0.26	0.364
COc1ccc(-c2nsc3c2NC(=O)CC3c2ccc3c(c2)OCCO3)cc1 (stereo unspecified)	0.05	0.01			0.5	0.833	0.933	0.349	0.659	1.36	1.71	1.41	0.328	0.451	1.24	0.247	0.367
COc1ccc(-c2nsc3c2NC(=O)CC3c2cc(OC)c(O)c(O)c2OC)cc1 (stereo unspecified)	2	1			>5												
COc1ccc(-c2nsc3c2NC(=O)CC3c2cccc(Cl)c2)cc1 (stereo unspecified)	0.1	0.01			0.1	1.3	1.74	0.792	1.27	> 2	1.62	2.92	0.174	0.752	> 2	0.749	0.562
COc1ccc(-c2nsc3c2NC(=O)CC3c2cccc(F)c2)cc1 (stereo unspecified)	0.05	0.01			0.2	> 2	4.9	1.41	> 2	> 2	> 2	7.54	1.94	1.41	> 2	0.827	2.96
O=C1CC(c2ccc3c(c2)OCO3)c2snc(-c3ccc(F)cc3)c2N1 (stereo unspecified)	>4	1	11.7		>4												
COc1cc(C2CC(=O)Nc3c(-c4ccccc4)nsc32)cc2c1OCO2 (stereo unspecified)	>4	4	4.6		>4												
O=C1CC(c2cccc(Cl)c2)c2snc(-c3ccc(F)cc3)c2N1 (stereo unspecified)	4	1	15.6		>4												
COc1ccc(C2CC(=O)Nc3c(-c4cccc(F)c4)nsc32)cc1 (stereo unspecified)	>4	2	5.3		>4												
O=C1CC(c2cccc(Cl)c2)c2snc(-c3cccc(F)c3)c2N1 (stereo unspecified)	4	1			>4												
COc1ccc(-c2nsc3c2NC(=O)CC3c2ccc(Cl)cc2)cc1 (stereo unspecified)	0.2	0.1	15.7		1												
COc1cc(C2CC(=O)Nc3c(-c4cccc(F)c4)nsc32)c(OC)c2c1OCO2 (stereo unspecified)	>4	>4			>4												
